Data as given in ChEMBL document CHEMBL1145482, “Acquired echinocandin resistance in a Candida krusei isolate due to modification of glucan synthase” (Antimicrob Agents Chemother, 2007).
In brackets after ≈: the same amount, converted by molar mass. *1 amine or outer side, *2 acyl side, *3 side chain or, on linkers, in order; H or OH if unused. Where a SMILES comes first, the peptide text is derived from it. Bridges are numbered along the chain shown (N, C = ends). [ ]: non-standard residue; d: D form. The star is where a group is joined. hTyr(3S-OH,4S-OH,3'-OSO3H) = N[C@H](C(=O)O)[C@H](O)[C@@H](O)c1ccc(O)c(OS(=O)(=O)O)c1; pTerphenylCO(4''-OnC5H11) = CCCCCOc1ccc(-c2ccc(-c3ccc(C(=O)*)cc3)cc2)cc1; Orn(4R-OH,5R-OH) = O=C([C@H](C[C@@H](O)[C@@H](O)N[*:3])N[*:1])[*:2]; hTyr(3S-OH,4S-OH) = N[C@H](C(=O)O)[C@H](O)[C@@H](O)c1ccc(O)cc1; Pro(3S-OH,4S-Me) = C[C@H]1CN[C@H](C(=O)O)[C@H]1O; X1 = CCCCCOc1ccc(-c2cc(-c3ccc(C(=O)*)cc3)no2)cc1; Gln(3R-OH) = NC(=O)C[C@@H](O)[C@H](N)C(=O)O; Hyp = O=C(O)[C@@H]1C[C@@H](O)CN1

Experiments:
[1] = tested on: Pichia kudriavzevii; assay: Antifungal activity against Candida krusei 98 isolate from acute myelogenous leukemia patient by broth microdilution method; type: functional
[2] = tested on: Pichia kudriavzevii; assay: Ratio of MIC of FKS1 T2080K mutation containing Candida krusei 100 isolate to MIC of Candida krusei 98 isolate from acute myelogenous leukemia patient by broth microdilution method; type: functional
[3] = tested on: Pichia kudriavzevii; assay: Antifungal activity against FKS1 T2080K mutation containing Candida krusei 100 isolate from acute myelogenous leukemia patient by broth microdilution method; type: functional
[4] = target: 1,3-beta-D-glucan synthase subunit (Pichia kudriavzevii, UniProt Q4U2W2, F655C); assay: Inhibition of FKS1 T2080K mutant from Candida krusei 100 isolate
Method in brief: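 Glucan synthase enzyme complex isolated from posttreatment strain Ck-100. Caspofungin titrated against the enzyme. Inhibition curve fitted with a two-site competition algorithm to give IC50 in ng/ml.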

[5] = target: 1,3-beta-D-glucan synthase subunit (Pichia kudriavzevii, UniProt Q4U2W2); assay: Inhibition of FKS1 from Candida krusei 98 isolate
Method in brief: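 Glucan synthase enzyme complex isolated from the pretreatment clinical strain Ck-98 and titrated with the echinocandin. Inhibition curves were fitted with a sigmoidal variable-slope dose-response model to give IC50 in ng/ml.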

Chain of 1,3-beta-D-glucan synthase subunit (Pichia kudriavzevii, UniProt Q4U2W2, F655C) (Q4U2W2 entry or part of it F655C): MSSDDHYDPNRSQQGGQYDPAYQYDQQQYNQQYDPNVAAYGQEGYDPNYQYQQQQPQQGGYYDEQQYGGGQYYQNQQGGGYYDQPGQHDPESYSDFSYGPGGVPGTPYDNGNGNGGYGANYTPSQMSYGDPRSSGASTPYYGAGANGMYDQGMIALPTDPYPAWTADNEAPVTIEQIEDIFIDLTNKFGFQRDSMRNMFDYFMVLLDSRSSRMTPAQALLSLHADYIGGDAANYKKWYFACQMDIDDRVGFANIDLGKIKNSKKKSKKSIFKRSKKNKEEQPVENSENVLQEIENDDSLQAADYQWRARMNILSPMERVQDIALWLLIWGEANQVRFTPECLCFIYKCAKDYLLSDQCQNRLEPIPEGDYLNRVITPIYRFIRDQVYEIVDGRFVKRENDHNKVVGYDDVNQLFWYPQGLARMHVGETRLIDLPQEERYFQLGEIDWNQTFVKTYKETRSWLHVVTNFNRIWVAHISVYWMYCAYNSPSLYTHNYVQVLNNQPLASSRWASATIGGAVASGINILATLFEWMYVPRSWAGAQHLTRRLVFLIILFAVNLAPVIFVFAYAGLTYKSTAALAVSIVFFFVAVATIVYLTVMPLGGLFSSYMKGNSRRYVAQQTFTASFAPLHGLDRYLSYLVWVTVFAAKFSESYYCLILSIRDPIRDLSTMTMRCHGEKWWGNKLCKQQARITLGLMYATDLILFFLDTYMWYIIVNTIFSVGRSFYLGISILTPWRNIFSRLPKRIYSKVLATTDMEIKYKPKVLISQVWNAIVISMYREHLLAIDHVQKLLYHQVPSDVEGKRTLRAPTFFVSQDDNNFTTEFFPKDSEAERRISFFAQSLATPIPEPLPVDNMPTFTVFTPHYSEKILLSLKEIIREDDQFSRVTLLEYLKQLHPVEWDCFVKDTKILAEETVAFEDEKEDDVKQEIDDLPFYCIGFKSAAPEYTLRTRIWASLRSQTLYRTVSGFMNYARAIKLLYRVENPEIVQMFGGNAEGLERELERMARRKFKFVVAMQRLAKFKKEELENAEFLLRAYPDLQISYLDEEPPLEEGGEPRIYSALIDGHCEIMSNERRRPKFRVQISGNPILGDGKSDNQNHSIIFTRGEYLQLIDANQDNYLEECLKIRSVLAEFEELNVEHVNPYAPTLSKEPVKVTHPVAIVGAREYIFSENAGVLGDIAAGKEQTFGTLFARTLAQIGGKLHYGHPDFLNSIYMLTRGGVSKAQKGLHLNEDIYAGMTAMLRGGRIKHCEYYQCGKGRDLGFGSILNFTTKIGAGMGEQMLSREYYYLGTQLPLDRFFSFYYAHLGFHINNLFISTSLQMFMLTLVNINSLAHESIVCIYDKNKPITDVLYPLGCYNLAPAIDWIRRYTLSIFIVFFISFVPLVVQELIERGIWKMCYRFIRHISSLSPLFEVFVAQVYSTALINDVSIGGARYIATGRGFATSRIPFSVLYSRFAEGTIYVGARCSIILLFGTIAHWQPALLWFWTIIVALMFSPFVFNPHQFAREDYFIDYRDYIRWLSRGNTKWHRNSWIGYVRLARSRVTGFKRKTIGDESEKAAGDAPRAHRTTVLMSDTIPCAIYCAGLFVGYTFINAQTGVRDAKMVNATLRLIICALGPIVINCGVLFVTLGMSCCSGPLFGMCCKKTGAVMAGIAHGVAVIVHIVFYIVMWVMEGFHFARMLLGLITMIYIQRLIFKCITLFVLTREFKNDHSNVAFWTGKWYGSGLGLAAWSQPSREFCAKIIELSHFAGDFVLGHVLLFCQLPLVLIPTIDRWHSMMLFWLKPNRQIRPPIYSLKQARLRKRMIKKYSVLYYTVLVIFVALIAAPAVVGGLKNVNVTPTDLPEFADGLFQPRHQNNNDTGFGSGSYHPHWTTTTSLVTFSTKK
Chain of 1,3-beta-D-glucan synthase subunit (Pichia kudriavzevii, UniProt Q4U2W2) (Q4U2W2 whole entry): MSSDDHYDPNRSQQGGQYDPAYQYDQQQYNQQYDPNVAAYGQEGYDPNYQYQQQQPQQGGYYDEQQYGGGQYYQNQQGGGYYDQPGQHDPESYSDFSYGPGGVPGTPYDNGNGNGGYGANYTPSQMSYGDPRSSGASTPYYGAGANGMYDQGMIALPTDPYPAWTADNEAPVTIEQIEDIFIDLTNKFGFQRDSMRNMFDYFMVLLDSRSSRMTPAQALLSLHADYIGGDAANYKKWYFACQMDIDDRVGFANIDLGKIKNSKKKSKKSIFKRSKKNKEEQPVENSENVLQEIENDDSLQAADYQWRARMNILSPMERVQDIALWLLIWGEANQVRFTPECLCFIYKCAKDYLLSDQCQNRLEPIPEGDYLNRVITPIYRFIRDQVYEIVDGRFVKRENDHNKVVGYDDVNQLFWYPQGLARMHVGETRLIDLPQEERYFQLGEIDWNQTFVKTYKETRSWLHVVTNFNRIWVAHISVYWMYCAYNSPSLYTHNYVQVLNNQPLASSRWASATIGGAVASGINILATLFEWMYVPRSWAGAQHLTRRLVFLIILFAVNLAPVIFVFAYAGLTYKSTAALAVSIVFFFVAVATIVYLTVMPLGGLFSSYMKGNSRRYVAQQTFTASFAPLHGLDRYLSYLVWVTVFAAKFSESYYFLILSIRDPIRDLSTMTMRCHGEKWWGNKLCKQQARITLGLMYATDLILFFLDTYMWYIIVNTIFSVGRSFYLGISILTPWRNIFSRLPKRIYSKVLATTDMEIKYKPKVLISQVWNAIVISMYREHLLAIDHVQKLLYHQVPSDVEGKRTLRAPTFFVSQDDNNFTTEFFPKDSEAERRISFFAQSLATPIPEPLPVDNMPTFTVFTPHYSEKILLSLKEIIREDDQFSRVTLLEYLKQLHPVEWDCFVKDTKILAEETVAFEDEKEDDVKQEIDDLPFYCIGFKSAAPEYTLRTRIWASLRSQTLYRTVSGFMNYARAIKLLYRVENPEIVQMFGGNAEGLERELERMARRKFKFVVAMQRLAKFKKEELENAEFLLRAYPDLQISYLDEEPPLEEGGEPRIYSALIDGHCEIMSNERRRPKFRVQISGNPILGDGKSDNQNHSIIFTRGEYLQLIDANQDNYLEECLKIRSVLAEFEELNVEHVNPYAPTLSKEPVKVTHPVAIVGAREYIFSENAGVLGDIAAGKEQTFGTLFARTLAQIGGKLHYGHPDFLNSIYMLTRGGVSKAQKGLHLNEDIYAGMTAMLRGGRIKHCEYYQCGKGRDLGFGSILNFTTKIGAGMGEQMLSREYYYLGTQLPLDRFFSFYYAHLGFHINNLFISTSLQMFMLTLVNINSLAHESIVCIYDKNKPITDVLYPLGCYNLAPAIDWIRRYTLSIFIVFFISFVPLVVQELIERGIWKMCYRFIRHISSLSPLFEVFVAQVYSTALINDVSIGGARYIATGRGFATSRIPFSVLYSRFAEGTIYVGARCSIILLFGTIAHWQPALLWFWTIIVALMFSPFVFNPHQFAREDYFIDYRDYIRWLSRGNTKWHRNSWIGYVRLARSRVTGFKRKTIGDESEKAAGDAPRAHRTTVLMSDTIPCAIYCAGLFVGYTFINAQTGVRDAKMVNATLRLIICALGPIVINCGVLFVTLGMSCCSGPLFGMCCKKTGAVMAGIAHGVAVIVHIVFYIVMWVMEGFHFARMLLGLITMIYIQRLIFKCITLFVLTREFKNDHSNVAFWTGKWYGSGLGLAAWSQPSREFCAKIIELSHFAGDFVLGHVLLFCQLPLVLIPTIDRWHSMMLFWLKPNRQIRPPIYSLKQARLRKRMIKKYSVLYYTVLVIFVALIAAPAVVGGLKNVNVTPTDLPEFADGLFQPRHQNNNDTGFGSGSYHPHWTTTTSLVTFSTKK

SMILES | MIC [1] [µg/mL] | Ratio [2] | MIC [3] [µg/mL] | IC50 [4] [nM] | IC50 [5] [nM]
CCCCCOc1ccc(-c2ccc(-c3ccc(C(=O)N[C@H]4C[C@@H](O)[C@@H](O)NC(=O)[C@@H]5[C@@H](O)[C@@H](C)CN5C(=O)[C@H]([C@@H](C)O)NC(=O)[C@H]([C@H](O)[C@@H](O)c5ccc(O)cc5)NC(=O)[C@@H]5C[C@@H](O)CN5C(=O)[C@H]([C@@H](C)O)NC4=O)cc3)cc2)cc1 [ANIDULAFUNGIN] ({pTerphenylCO(4''-OnC5H11)}-[Orn(4R-OH,5R-OH)]T[Hyp][hTyr(3S-OH,4S-OH)]T[Pro(3S-OH,4S-Me)]; lactam 1-C) | 0.25 (≈ 0.219 µM) | 16 | 4 (≈ 3.51 µM) |  | 
CC[C@H](C)C[C@H](C)CCCCCCCCC(=O)N[C@H]1C[C@@H](O)[C@@H](NCCN)NC(=O)[C@@H]2[C@@H](O)CCN2C(=O)[C@H]([C@H](O)CCN)NC(=O)[C@H]([C@H](O)[C@@H](O)c2ccc(O)cc2)NC(=O)[C@@H]2C[C@@H](O)CN2C(=O)[C@H]([C@@H](C)O)NC1=O [CASPOFUNGIN] | 0.25 (≈ 0.229 µM) | 32 | 8 (≈ 7.32 µM) | 3610 | 6.22
CCCCCOc1ccc(-c2cc(-c3ccc(C(=O)N[C@H]4C[C@@H](O)[C@@H](O)NC(=O)[C@@H]5[C@@H](O)[C@@H](C)CN5C(=O)[C@H]([C@H](O)CC(N)=O)NC(=O)[C@H]([C@H](O)[C@@H](O)c5ccc(O)c(OS(=O)(=O)O)c5)NC(=O)[C@@H]5C[C@@H](O)CN5C(=O)[C@H]([C@@H](C)O)NC4=O)cc3)no2)cc1 [MICAFUNGIN] (X1-[Orn(4R-OH,5R-OH)]T[Hyp][hTyr(3S-OH,4S-OH,3'-OSO3H)][Gln(3R-OH)][Pro(3S-OH,4S-Me)]; lactam 1-C) | 0.25 (≈ 0.197 µM) | 16 | 4 (≈ 3.15 µM) |  | 
